Among the data in ChEMBL document CHEMBL4842360, “Discovery of a Bicyclic Peptidyl Pan-Ras Inhibitor” (J Med Chem, 2021) are Activity, Drug uptake and EC50 values, retold here.

The species entered for series [1] is Homo sapiens. Description: Binding affinity to glutathione-S-transferase (unknown origin). The gist of the method:
(§1)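 Fluorescein-labeled peptide (100 nM) incubated 1 h at RT with varying concentrations of control protein (BSA, GST-RBD, PNP, PTP1B or MDM2). KD derived from fluorescence polarization titration curves.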

Series [2] has as its target T1, Tyrosine-protein phosphatase non-receptor type 1 (Homo sapiens) (UniProt P18031).
T1 sequence (whole entry): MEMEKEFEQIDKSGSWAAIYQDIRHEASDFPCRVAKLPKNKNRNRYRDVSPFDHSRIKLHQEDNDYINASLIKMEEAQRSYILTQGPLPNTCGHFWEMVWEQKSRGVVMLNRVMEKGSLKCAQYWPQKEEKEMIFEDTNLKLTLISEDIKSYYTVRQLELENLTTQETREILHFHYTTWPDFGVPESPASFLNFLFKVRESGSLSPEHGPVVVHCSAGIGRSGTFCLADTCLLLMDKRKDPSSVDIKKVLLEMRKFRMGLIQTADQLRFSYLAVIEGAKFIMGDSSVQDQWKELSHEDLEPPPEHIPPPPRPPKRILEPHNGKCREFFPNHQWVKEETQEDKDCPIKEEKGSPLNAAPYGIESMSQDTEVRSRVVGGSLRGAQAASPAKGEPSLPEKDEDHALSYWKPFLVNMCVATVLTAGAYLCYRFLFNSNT
Nature of the series: Binding affinity to PTP1B (unknown origin). The method, boiled down:
as §1

The nature of series [3]: Drug localization in human HeLa cells assessed as mean fluorescence intensity at 5 uM incubated for 2 hrs in presence of 1% FBS by flow cytometry relative to CPP12. It is filed as ADME, cell-based. The method, boiled down: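 HeLa cells treated with 5 μM fluorescein-labeled peptide and analysed by flow cytometry. Mean fluorescence intensity expressed relative to FITC-labeled CPP12 (100%).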
Background: Flow cytometry measures light scatter and fluorescence of single cells or particles in a stream.

A short description of series [4]: Drug distribution in human HeLa cells assessed as diffuse fluorescence throughout the entire cell volume at 5 uM incubated for 2 hrs by live-cell confocal microscopy. It is filed as ADME, cell-based. The method, boiled down: (§2)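 HeLa, H358 or A549 cells treated with 5 μM fluorescein-labeled peptide for 2 h, then imaged by live-cell confocal microscopy for intracellular fluorescence pattern.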

Series [5] in a line: Drug distribution in human A549 cells assessed as accumulation in plasma membrane at 5 uM incubated for 2 hrs by live-cell confocal microscopy. Conditions: a549, 2 h. It is filed as ADME, cell membranes. The gist of the method: as §2
The subject of series [6] is A549. Description: Antiproliferative activity against human A549 cells harboring KRAS G12S mutant incubated for 96 hrs by CellTiter-Glo2 assay. It is filed as functional, cell-based. To be noted: A549, 96 h. The gist of the method:
(§3)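 Cells plated at 5,000/well, grown overnight, then exposed to serially diluted peptide (0–40 μM) in medium with 10% FBS for 96 h at 37 °C, 5% CO2. Viability read by CellTiter-Glo 2.0 luminescence after 15 min at RT.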

In series [7] the test system is NCI-H358. Nature of the series: Induction of apoptosis in human NCI-H358 cells assessed as live cells at 1 uM incubated for 24 hrs by Alexa Fluor 488 annexin V/propidium iodide staining based assay (reference value: 87%). It is filed as functional.
For series [8], the system named is NCI-H358. Nature of the series: Induction of apoptosis in human NCI-H358 cells assessed as early apoptotic cells at 1 uM incubated for 24 hrs by Alexa Fluor 488 annexin V/propidium iodide staining based assay (reference value: 3.05%). It is filed as functional.
Series [9] relates to NCI-H358. Description: Induction of apoptosis in human NCI-H358 cells assessed as necrotic cells at 10 uM incubated for 24 hrs by Alexa Fluor 488 annexin V/propidium iodide staining based assay (reference value: 0.699%). It is filed as functional.
For series [10], the system named is A549. Nature of the series: Antitumor activity against human A549 cells xenografted in mouse assessed as average tumor volume at 1 mg/kg, iv administered for 9 days measured every other day (reference value: 100 mm3). Conditions: time 9 day. It is filed as functional. The method, boiled down: (§4)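 Nude mice given ~1.5 million A549 cells subcutaneously. Once tumors reached ~40 mm3, groups of n = 6 received peptide at 1 or 5 mg/kg/day or PBS vehicle by tail-vein injection for 9 days. Tumor volume was tracked, and tumors were weighed at harvest.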
A general note: A xenograft is tissue or cells of one species grown in another, often human tumour cells in immunodeficient mice.

In series [11] the test system is A549. Nature of the series: Antitumor activity against human A549 cells xenografted in mouse assessed as average tumor volume at 5 mg/kg, iv administered for 9 days measured every other day (reference value: 100 mm3). It is filed as functional. Conditions: time 9 day. The gist of the method: as §4
In series [12] the test system is A549. Nature of the series: Antitumor activity against human A549 cells xenografted in mouse assessed as reduction in tumor growth at 5 mg/kg, iv administered for 9 days measured every other day. It is filed as functional. On the set-up: scale not given: the % may be the effect or the level left. Conditions: time 9 day. The method, boiled down: as §4
The test system of series [13] is NCI-H358. Description: Antitumor activity against human NCI-H358 cells xenografted in mouse assessed as suppression of tumor growth at 5 mg/kg, iv administered for 9 days measured every other day. It is filed as functional, organism-based. To be noted: time 9.0 day. The gist of the method:
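H358 xenograft in mice; peptide given daily at 5 mg/kg i.v. for 9 days, with tumor growth followed over that period.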

Series [14] relates to DLD-1. Description: Antiproliferative activity against human DLD-1 cells harboring KRAS G13D mutant incubated for 96 hrs by CellTiter-Glo2 assay. Conditions: DLD-1, 96 h. It is filed as functional, cell-based. The method, boiled down: as §3
On the technique in general: In ATP-based viability assays light output follows the ATP content of the culture.

SMILES strings stand for the structures. Active and inactive are the calls of the source. The rule behind the calls is not given here. Numbered stars: 1 amine (or outer) side, 2 acyl side, 3 side chain; on linkers, the order of the positions; unused ones are H or OH. Bridge positions count the residues as written; N and C are the ends. Square brackets hold non-standard residues; d marks the D form. Peptide text beside a SMILES is read from it. Trimesoyl = O=C(c1cc(C(=O)[*:2])cc(C(=O)[*:3])c1)[*:1]; d2Nal = N[C@H](Cc1ccc2ccccc2c1)C(=O)O; Phg = N[C@H](C(=O)O)c1ccccc1; Orn = NCCC[C@H](N)C(=O)O; Dap = NC[C@H](N)C(=O)O

The term EC50 denotes the concentration needed to bring the measured effect to its halfway point. Consider `C[C@@H](NC(=O)[C@H](Cc1ccccc1)NC(=O)[C@@H](CCCNC(=N)N)NC(=O)[C@H](CCCN)NC(=O)[C@@H]1CNC(=O)c2cc3cc(c2)C(=O)N[C@H](Cc2ccc4ccccc4c2)C(=O)N[C@@H](CO)C(=O)N[C@@H](CC(N)=O)C(=O)N[C@H](Cc2ccc4ccccc4c2)C(=O)N[C@@H](c2ccccc2)C(=O)N[C@@H](CCCCNC3=O)C(=O)N[C@H](Cc2ccccc2)C(=O)N[C@@H](CCC(N)=O)C(=O)N[C@H](CCCNC(=N)N)C(=O)N[C@@H](CCCNC(=N)N)C(=O)N1)C(N)=O` ([d2Nal]SN[d2Nal][Phg]K[dF]Q[dR]R[Dap][Orn][dR]F[dA]-NH2; linker N-6-11 via Trimesoyl), for which the result in series [1] and in series [2] was inactive. For the same compound, the Drug uptake in series [3] is 226%; in series [4], “Active”; in series [5] it was “Active”. For the same compound, the EC50 in [6] was 500 nM; in [14] it was 4900 nM. The Activity in series [7] came out at 87.7%; in series [8], 3.13%; in series [9], 0.493%; in series [10] it was 50 mm3; in [11] it was 35 mm3; in series [12], 100%. Moreover, the outcome in [13] was Active.
